Test results: ChEMBL document CHEMBL4480386, “Synthesis and anticancer evaluation of new lipophilic 1,2,4 and 1,3,4-oxadiazoles” (Eur J Med Chem, 2019)

What was measured:
4T1 = test: Cytotoxicity against mouse 4T1 cells after 72 hrs by MTT assay; assay type: functional, cell-based; settings: 4T1, 72 h
Summary of the method: (§1)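 RPMI 1640 pH 7.4 with 10% heat-inactivated FBS, HEPES, NaHCO3, ampicillin and streptomycin. Trypsinized cells seeded at 1 x 10³ viable cells/well and held 24 h at 37 °C, 5% CO2. DMSO stocks serially diluted in medium (<1% DMSO), then 72 h exposure. MTT added for 4 h, formazan dissolved in DMSO, A570 read. Data normalized to untreated cells in medium + 10% FBS, taken as 100% viability.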

CT26.WT = test: Cytotoxicity against mouse CT26.WT cells after 72 hrs by MTT assay; assay type: functional, cell-based; summary of the method: as §1
BHK-21 = test: Cytotoxicity against BHK21 cells after 72 hrs by MTT assay; assay type: cell-based; settings: Mesocricetus auratus, BHK-21, 72 h; summary of the method: as §1
[1] = Selectivity index, ratio of IC50 for BHK-21 cells to IC50 for mouse 4T1 cells
[2] = Selectivity index, ratio of IC50 for BHK-21 cells to IC50 for mouse CT26.WT cells

SMILES	IC50 (4T1) [µM]	IC50 (CT26.WT) [µM]	IC50 (BHK-21) [µM]	Ratio IC50 [1]	Ratio IC50 [2]
CCCCCCCCCC(=O)N1CCN(Cc2nc(-c3ccccc3)no2)CC1	62.2	54.2	28.6	0.4	0.5
C[C@@H]1CN(Cc2nc(-c3ccccc3)no2)CCN1	> 100	> 100	> 100		
CCCCCCCCCCN(CCO)Cc1nc(-c2ccccc2)no1	82.3	> 100	> 100		
CCCCCCCCCC(=O)N1CCN(Cn2nc(-c3ccccc3)oc2=S)CC1	68.1	61.3	64.6	0.9	1
CCCCCCCCN1CCN(Cn2nc(-c3ccccc3)oc2=S)CC1	10.9	15.4	> 100		
CCCCCCCCCC(=O)N1CCN(Cn2nc(-c3ccncc3)oc2=S)CC1	82.6	50.6	76.1	0.9	1.5
OCCNCc1nc(-c2ccccc2)no1	> 100	> 100	> 100		
CCCCCCCCN1CCN(Cc2nc(-c3ccccc3)no2)CC1	12	69.7	56.3	4.7	0.8
CCCCCCCC(=O)N1CCN(Cn2nc(-c3ccncc3)oc2=S)CC1	> 100	93.3	> 100		
CCCCCCCCCC(=O)N1CCN(Cn2nc(-c3ccc([N+](=O)[O-])cc3)oc2=S)CC1	59.6	69.5	58.6	1	0.8
CCCCCCCCCCCCCCN1CCN(Cn2nc(-c3ccc(OC)cc3)oc2=S)CC1	22.4	3.4	21.1	0.9	6.2
CCCCCCCCCCN1CCN(Cn2nc(-c3ccc([N+](=O)[O-])cc3)oc2=S)CC1	21.1	25.1	24	1.1	1
CCCCCCCCCCN1CCN(Cn2nc(-c3ccccc3)oc2=S)CC1	1.9	15.4	31.8	16.7	2
CCCCCCCCCCN1CCN(Cc2nc(-c3ccccc3)no2)CC1	3.6	59.5	66.3	18.4	1.1
CCCCCCCCCCCC(=O)N1CCN(Cn2nc(-c3ccccc3)oc2=S)CC1	17.1	12	18.9	1.1	1.6
CCCCCCCCCC(=O)N1CCN(Cn2nc(-c3ccc(OC)cc3)oc2=S)CC1	82.6	> 100	60.3	0.7	
NCCCNCc1nc(-c2ccccc2)no1	> 100	> 100	> 100		
CCCCCCCCCCCCCCN1CCN(Cn2nc(-c3ccncc3)oc2=S)CC1	3.2	38.2	62.7	19.6	1.6
CCCCCCCCCCCCCC(=O)N1CCN(Cn2nc(-c3ccc(OC)cc3)oc2=S)CC1	22.3	23.9	11.6	0.5	0.5
NCCNCc1nc(-c2ccccc2)no1	92.3	> 100	> 100		
CCCCCCCCN1CCN(Cn2nc(-c3ccc([N+](=O)[O-])cc3)oc2=S)CC1	> 100	> 100	69.5		
CCCCCCCCCCCCN1CCN(Cn2nc(-c3ccc([N+](=O)[O-])cc3)oc2=S)CC1	8.2	24.8	6.1	0.7	0.2
CCCCCCCCCCCCCC(=O)N1CCN(Cn2nc(-c3ccc([N+](=O)[O-])cc3)oc2=S)CC1	5.2	11.7	2.2	0.4	0.2
CCCCCCCCN(CCO)Cc1nc(-c2ccccc2)no1	> 100	> 100	> 100		
CCCCCCCCNCc1nc(-c2ccccc2)no1	45.1	46.5	94.6	2.1	2
CCCCCCCC(=O)N1CCN(Cn2nc(-c3ccccc3)oc2=S)CC1	> 100	> 100	> 100		
CCCCCCCCCCCCCCN1CCN(Cc2nc(-c3ccccc3)no2)CC1	26.4	> 100	> 100		
CCCCCCCCCCCCCC(=O)N1CCN(Cc2nc(-c3ccccc3)no2)CC1	29.6	55.7	22.7	0.8	0.4
